This passage reports Ki results from BindingDB's records for doi:10.1016/j.bmcl.2007.06.010 (Institut Henri Beaufour, 2007).

The target of the assay is Melanocortin receptor 4 (Homo sapiens, UniProt P32245). The assay can be described thus: Displacement of [125I]NDP-alphaMSH from human melanocortin 4 receptor expressed in CHOK1 cells. The procedure, abridged:
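Membranes from CHO-K1 cells stably expressing human MC1, MC3, MC4 or MC5 receptor, 1–10 µg protein/well, in 50 mM Tris-HCl pH 7.4 with 0.2% BSA, 5 mM MgCl2, 1 mM CaCl2, 0.1 mg/mL bacitracin. Incubated with increasing test compound and 0.1–0.3 nM [125I]NDP-α-MSH, 90–120 min at 37 °C depending on subtype. Filtration on PEI-presoaked GF/C filters, cold buffer washes, radioactivity counted; nonlinear regression; three independent measurements.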

Chain of Melanocortin receptor 4 (P32245 whole entry): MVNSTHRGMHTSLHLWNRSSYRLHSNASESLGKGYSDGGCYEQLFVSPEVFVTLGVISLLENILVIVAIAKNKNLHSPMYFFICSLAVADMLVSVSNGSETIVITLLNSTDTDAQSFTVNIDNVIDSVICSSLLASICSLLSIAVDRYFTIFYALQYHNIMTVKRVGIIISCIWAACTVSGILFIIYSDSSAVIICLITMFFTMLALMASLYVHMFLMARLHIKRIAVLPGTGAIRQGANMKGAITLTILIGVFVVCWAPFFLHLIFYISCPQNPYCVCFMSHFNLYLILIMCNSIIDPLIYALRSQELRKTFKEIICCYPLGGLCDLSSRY

Regarding `CC(C)CCN(CCC(C)C)C(=O)c1ccc2nc(NCc3ccccc3)n(CCCN3CCCCC3)c2c1` [2-(benzylamino)-N,N-diisopentyl-3-(3-(piperidin-1-yl)propyl)-3H-benzo[d]imidazole-5-carboxamide], the Ki was found to be 17 nM.
